PAFAH2 inh = PAFAH2 (human) inhibition | inhibition, % at 3.39 µM | 340,000 compounds, 0.99% hits | AID 492956 | Q99487 | recombinant PAFAH2, FP-rhodamine activity probe, fluorescence polarization;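 active means inhibition above the mean over all tested compounds plus 3 SD, cut at about 30% in these data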;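 further: inhibitors block probe labeling of enzyme so polarization drops; 0% = enzyme with DMSO and 100% = wells lacking PAFAH2 protein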
pPAFAH FP inh = inhibitors of human plasma PAF acetylhydrolase (pPAFAH); Q13093; 330,000 compounds, 1.5% hits; inhibition, % at 3.39 µM; recombinant pPAFAH, FP-rhodamine probe fluorescence polarization;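 active means inhibition above the mean inhibition across the screen plus 3 SD, cut at about 25% in these data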;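 further: inhibitors block binding of the rhodamine activity-based probe so polarization drops; 0% = enzyme with DMSO and 100% = wells lacking pPAFAH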
ARFGAP1 inhibitor = rat ARFGAP1 inhibition; Q62848; Arfgap1-stimulated ARF1 GTP hydrolysis, GDP FP detection; inhibition, % at 16.5 µM; 360,000 compounds, 0.26% hits;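 active means inhibition above a per-plate limit, mean inhibition of low control wells plus 3 SD, cut at about 25% in these data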;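 further: 0% = DMSO wells with enzyme and 100% = wells lacking Arfgap1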
Target sequence (Q62848 1-136 limits assumed): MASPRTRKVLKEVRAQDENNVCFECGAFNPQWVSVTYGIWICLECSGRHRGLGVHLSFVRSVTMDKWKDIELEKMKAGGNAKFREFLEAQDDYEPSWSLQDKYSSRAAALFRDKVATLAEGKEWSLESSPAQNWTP
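Assay system: Rat Arfgap1 GAP domain (His6, aa 1-136), purified enzyme | Buffer or medium: HEPES 25 mM pH 7.5, NaCl 150 mM, MgCl2, DTT | Schedule: GTP hydrolysis reaction 2 h at 25 °C | Signal: FP of antibody-bound GDP Alexa 633 tracer, ex 620/em 688 nm | Measure: Percent inhibition of Arfgap1-stimulated GTP hydrolysis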
ASAP1 GAP inh = blocks human ASAP1-stimulated Arf1 GTP hydrolysis; 360,000 compounds, 0.19% hits; Q9ULH1; inhibition, % at 16.5 µM; GDP FP detection; AID 624377; in the data active means inhibition above about 25%;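 further: 0% = vehicle with enzyme and substrate and 100% = no enzyme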
PAFAH1B3 FP inh = inhibitors of human PAFAH1B3. inhibition, % at 3.39 µM. AID 492972. 340,000 compounds, 0.28% hits. recombinant PAFAH1B3, FP-rhodamine probe, fluorescence polarization. Q15102;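 active means inhibition above the screen-wide average of all tested compounds plus 3 SD, cut at about 25% in these data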;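 further: 0% = enzyme with DMSO only and 100% = wells lacking PAFAH1B3 protein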
Target sequence (Q15102 whole entry, looked up): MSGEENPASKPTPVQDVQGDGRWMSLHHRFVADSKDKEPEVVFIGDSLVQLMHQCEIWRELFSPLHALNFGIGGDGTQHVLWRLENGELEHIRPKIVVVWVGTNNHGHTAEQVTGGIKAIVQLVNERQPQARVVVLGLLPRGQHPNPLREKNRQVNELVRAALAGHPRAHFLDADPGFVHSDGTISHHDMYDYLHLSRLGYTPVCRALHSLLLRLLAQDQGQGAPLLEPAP
PAFAH1B2 inh = inhibitors of human PAFAH1B2; P68402; recombinant PAFAH1B2, FP-rhodamine activity probe, fluorescence polarization; inhibition, % at 3.39 µM; 340,000 compounds, 1.2% hits; AID 492953;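 active means inhibition above the mean of all tested compounds plus 3 SD, cut at about 24% in these data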;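 further: 0% = enzyme with DMSO and 100% = wells lacking PAFAH1B2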
Target sequence (P68402 whole entry, looked up): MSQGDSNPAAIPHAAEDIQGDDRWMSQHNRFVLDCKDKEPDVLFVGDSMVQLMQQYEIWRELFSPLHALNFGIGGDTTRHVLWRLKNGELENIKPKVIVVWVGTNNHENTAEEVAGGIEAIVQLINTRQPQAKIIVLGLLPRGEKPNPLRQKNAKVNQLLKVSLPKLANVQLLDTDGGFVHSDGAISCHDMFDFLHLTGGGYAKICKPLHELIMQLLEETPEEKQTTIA
An asterisk follows results filed as active; . = no result shown; ! = not active in a repeat. Only some compounds are listed: those with a hit (about 2.7% of all), similar ones and a draw of the others.

SMILES	PAFAH2 inh	pPAFAH FP inh	ARFGAP1 inhibitor	ASAP1 GAP inh	PAFAH1B3 FP inh	PAFAH1B2 inh
O=C(COc1ccc(S(=O)(=O)NC2CCCCC2)cc1)N1CCN(c2cccc(Cl)c2)CC1	-6	28*	0	5	5	0
O=S(=O)(c1ccc(Br)cc1)N1CCn2c(nc3ccccc32)C1	8	0	1	-7	8	29*
CCN(CC)c1ccc(/C=C2\C(=O)c3ccc(C(=O)O)cc3C2=O)cc1	20	28*	-12	-17	-20	1
N=c1c(S(=O)(=O)c2ccc(Br)cc2)cc2c(=O)n3ccccc3nc2n1Cc1ccco1	6	27*	3	-5	6	4
COc1cc(C(=O)OCC(=O)NC2CCCC2)cc(OC)c1OC	18	0	-4	-8	7	7
O=C(O[C@@H]1OC2COC(=O)c3cc(O)c(O)c(O)c3-c3c(cc(O)c(O)c3O)C(=O)O[C@@H]([C@H]1O)[C@@H]2O)c1cc(O)c(O)c(O)c1	59*	75*	.	.	37*	26*
CCCCOc1ccc(C2OC34CCCCC3C(C#N)(C#N)C2(C#N)C(=N)O4)cc1 (stereo not given)	42*	24	.	.	57*	39*
CCN1C[C@@H]2[C@@H]3C(=O)N(Cc4ccccc4)C(=O)[C@@H]3[C@](CC)(C1=O)N2C(=O)c1ccc(Cl)cc1	.	.	2	7	.	.
C[C@@H]1COC(=O)[C@H](Cc2ccc(F)cc2)C/C=C\C[C@@H](CC(=O)N[C@H](CO)Cc2ccccc2)C(=O)N1	9	3	4	-3	-4	27*
CC(=O)C1=CCN(C)CC1	.	.	-6	-5	.	.
O=C(Nc1nccs1)C1CC=CCC1 (stereo not given)	-7	9	-7	-6	2	1
COc1ccc2nc(C)cc(SCC(=O)N/N=C/c3ccc(O)c(O)c3)c2c1	19	29*	-7	-11	11	2
Nc1nc2c(ncn2[C@@H]2O[C@H](C(=O)NCC3CCCCC3)[C@@H](O)[C@H]2O)c(=O)[nH]1	.	.	10	-5	.	.
CC(=O)c1ccc(NC(=S)NC2CCCC(C)C2C)cc1 (stereo not given)	-3	34*	4	2	3	8
COc1cccc(CNC(=O)[C@H]2CCCN2C(=O)[C@H]2CCCN2C(=O)N2CCCCC2)c1	.	.	7	-18	.	.
O=[N+]([O-])c1ccc(O)c(C=Nc2ccc3oc(Cc4ccc(Cl)cc4)nc3c2)c1	.	46*	.	.	.	.
COc1cc(C(=O)OCn2nnc3ccccc3c2=O)cc(OC)c1OC	-11	-6	-7	-2	1	5
Cc1oc(C(=O)O)cc1COc1cccc2cccnc12	22	28*	-12	-12	16	9
O=C(COC(=O)Cc1ccsc1)Nc1cccc(F)c1	17	29*	-2	-6	3	9
CCc1ccc(C)c(OC(=O)c2cncc(Br)c2)c1	-4	3	2	4	6	3
COc1ccc(-c2cnnc(N/N=C/C(C)=C/c3ccccc3)n2)cc1	.	3	.	.	.	.
CCOC(=O)C1=C(C(=O)OCC)C2N(Cc3ccc(Br)cc3)c3ccccc3[C@@]23C[C@@H](C(=O)OC)N(S(=O)(=O)c2ccc(F)cc2)C3=N1 (stereo not given in full)	.	.	1	9	.	.
COC1=C(N)C(=O)c2nc(C)ccc2C1=O	18	.	21	18	63*	27*
COc1ccc(NS(=O)(=O)c2cccc(C(=O)NCC(c3cccs3)N3CCOCC3)c2)cc1 (stereo not given)	5	24	-11	-8	9	5
CC(NC(=O)Cn1c(=O)[nH]c2ccsc2c1=O)C12CC3CC(CC(C3)C1)C2 (stereo not given)	27	14	3	-5	9	28*
SMILES	PAFAH2 inh	pPAFAH FP inh	ARFGAP1 inhibitor	ASAP1 GAP inh	PAFAH1B3 FP inh	PAFAH1B2 inh
O=C(CSc1nc2ccccc2s1)CSc1nc2ccccc2s1	-6	27*	12	-6	4	-7
Cc1ccc(C)c(SCC(=O)OCC(=O)Nc2ccc(S(=O)(=O)N3CCOCC3)cc2)c1	2	26*	9	7	8	6
COC(=O)c1cccc(-c2ccc(C(c3c(C)[nH][nH]c3=O)c3c(C)[nH][nH]c3=O)o2)c1	14	1	32*	26*	15	8
O=C(/C=C/c1ccc(OC(F)F)cc1)OCC(=O)N1CCc2ccccc21	5	1	-7	-4	4	1
Cc1[nH]nc2c1C(c1ccc3c(c1)OCO3)N(Cc1ccccc1)C2=O (stereo not given)	.	.	6	2	.	.
O=C(Cc1cc(=O)[nH][nH]1)N/N=C/C(Cl)=C/c1ccccc1	-3	26*!	-9	-11	0	8
Cc1nn(CC(C)C(=O)N2CCN(S(=O)(=O)c3ccc(Cl)cc3)CC2)c(C)c1C (stereo not given)	3	-5	-6	-5	-2	26*
c1ccc(-c2nc(-c3ccco3)n3ccccc23)cc1	1	25*	9	-8	3	3
Cc1cc(=O)[nH]c(SCc2ccc(Cl)cc2Cl)n1	22	9	8	3	-3	29*
O=C(Nc1ccncc1)C1(c2ccccc2)CCCC1	3	-1	1	-9	4	27*
CSC1=NSC2=NC(=O)/C(=C\c3coc4ccccc4c3=O)C(=N)N12	26	4	-2	11	2	10
Cc1[nH]c(=O)[nH]c(=O)c1CCSSCCc1c(C)[nH]c(=O)[nH]c1=O	.	.	-12	8	.	.
CC1CCN(S(=O)(=O)c2ccc(NC(=O)CN3CCCCCC3)cc2)CC1	-3	8	-2	-4	2	30*
COC(C(=O)N1CCC(CCC(=O)Nc2ccccc2)CC1)c1ccccc1 (stereo not given)	-7	0	-1	1	7	1
CCn1c(CNC(=O)COc2ccc(C(C)C)cc2)nnc1SCC(=O)Nc1ccccc1F	5	3	-6	9	5	6
CC1CC(C)CN(C(=O)CNS(=O)(=O)c2ccc(Br)s2)C1 (stereo not given)	4	-3	2	-8	8	22
COc1ccc(NC(=O)N(C)C[C@H]2OCc3cn(nn3)CCCC(=O)N([C@H](C)CO)C[C@@H]2C)cc1	.	.	1	-7	.	.
COc1ccc(OC)c(CCNC(=O)c2ccc3c(=O)[nH]c4c(C(=O)NC(C)C)sc(=S)n4c3c2)c1	60*	22	-7	-4	21	24*
COc1ccc(CNS(=O)(=O)c2ccc3c(c2)N(C(C)=O)CCO3)cc1	-7	6	-4	-15	4	10
COc1ccc([C@H]2C(C(=O)O)=C[C@@H](C(C)(C)C)N2S(=O)(=O)c2ccccc2)cc1	5	-2	3	-19	1	9

Source: PubChem
